This experiment has as its target Cell division control protein 42 homolog (Homo sapiens) (UniProt P60953). The experiment can be described thus: compound effect on Cdc42 GTP saturation binding, late-stage follow-up, mechanism study for Ras-family GTPase inhibitor project, biochemical, EDTA buffer, varying GTP (AID 2378). Conditions: GST-Cdc42 beads, BODIPY-GTP binding, flow cytometry. Summed up: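 System: GST-Cdc42 on glutathione beads; input: GST-Cdc42 at 4 µM during overnight bead capture; doses: single 10 µM compound dose versus DMSO vehicle; schedule: 4 °C overnight capture, 2 min pre-incubation; signal: flow cytometric bead fluorescence; read-out: GTP Bmax and Kd from one-site hyperbolic fit of specific binding; control set: DMSO vehicle reference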
For orientation: Flow cytometry measures light scatter and fluorescence of single cells or particles in a stream.

Sequence of Cell division control protein 42 homolog (Homo sapiens) (P60953 whole entry, looked up): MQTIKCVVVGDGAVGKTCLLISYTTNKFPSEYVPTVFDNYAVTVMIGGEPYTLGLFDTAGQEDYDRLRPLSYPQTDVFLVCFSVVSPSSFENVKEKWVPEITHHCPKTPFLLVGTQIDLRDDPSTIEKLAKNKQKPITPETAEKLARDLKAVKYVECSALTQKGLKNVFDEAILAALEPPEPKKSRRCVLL

As to `COc1ccc(C2CC(c3ccccc3)=NN2c2ccc(S(N)(=O)=O)cc2)cc1` (configuration not stated), the Bmax with compound (at 10 µM, stronger effect = lower value) is 19800. Where the note is “measured here: GTP Kd with compound”, the dissociation constant Kd (in general, a measure of binding affinity in units of concentration) was 0.0464 µM.

(Values after PubChem BioAssay AID2378 (NMMLSC, 2010).)
